The nature of data set [1]: Selectivity index, ratio of CC50 for human MT4 cells to EC50 for HIV2 ROD. It counts as toxicity, cell-based. Particulars: for selectivity ratio: MT4 cells, read-out: Ratio CC50/EC50; for Ratio CC50/EC50: mt4; call rule not given here. An outline of the steps:
(§1)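 Ratio of CC₅₀ to EC₅₀. Both come from a 5-day MTT assay in MT-4 cells, using parallel mock-infected wells and wells infected with the named virus strain (100–300 CCID₅₀), with serial fivefold compound dilutions in triplicate.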

Data set [2] has as its system Human immunodeficiency virus 1. Put plainly: Antiviral activity against HIV1 3B infected in human MT4 cells assessed as virus-induced cytopathic effect by MTT assay. It counts as functional, organism-based. Conditions: Human immunodeficiency virus 1, 3B. The gist of the method:
(§2)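 MT-4 cells (exponentially growing, resuspended at 6 × 10⁵ cells/mL) are infected with HIV-1 IIIB or HIV-2 ROD stock at 100–300 CCID₅₀. Serial fivefold compound dilutions are added at the start, in triplicate wells. After 5 days, viability is read by MTT reduction at OD540, using the median OD of three wells. EC₅₀ is the concentration giving 50% protection from the viral cytopathic effect.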
(In general: Cytopathic effects are the visible damage that an infection or toxin causes in cultured cells.)

Data set [3] concerns Human immunodeficiency virus 2. Put plainly: Antiviral activity against HIV2 ROD infected in human MT4 cells assessed as virus-induced cytopathic effect by MTT assay. The data set is classed as functional, organism-based. Conditions: Human immunodeficiency virus 2, ISOLATE ROD. An outline of the steps: as §2
Data set [4] can be described thus: Cytotoxicity against human MT4 cells by MTT assay. The data set is classed as cell-based. An outline of the steps: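 Mock-infected MT-4 cells (6 × 10⁵ cells/mL) are run in parallel triplicate wells with serial fivefold compound dilutions and culture medium in place of virus. After 5 days, MTT formazan is read at OD540, using the median OD of three wells. CC₅₀ is the concentration that cuts absorbance of the mock-infected control by 50%.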

Data set [5] in a line: Selectivity index, ratio of CC50 for human MT4 cells to EC50 for HIV1 3B. It counts as toxicity, cell-based. Conditions: for selectivity ratio: MT4 cells, read-out: Ratio CC50/EC50; for Ratio CC50/EC50: mt4. The gist of the method:
as §1

Data set [6] relates to Human immunodeficiency virus 1. Put plainly: Antiviral activity against wild type HIV1 by MTT assay. The data set is classed as functional, organism-based.
The subject of data set [7] is Human immunodeficiency virus 1. Put plainly: Antiviral activity against […] HIV1 bearing reverse transcriptase K103/Y181C mutation by MTT assay. The data set is classed as functional, organism-based. A general note: Tetrazolium assays rely on reduction of a dye to a coloured formazan, in cell work by metabolically active cells.

Bounds are passed on as bounds.

These results are taken from ChEMBL document CHEMBL1153517, “Synthesis and biological evaluation of imidazole thioacetanilides as novel non-nucleoside HIV-1 reverse transcriptase inhibitors” (Bioorg Med Chem, 2009).

The term EC50 denotes the concentration that produces a half-maximal response. Usually CC50 stands for the concentration giving 50% cytotoxicity. Higher therefore signals better tolerance by the cells. As to `Cc1ccccc1NC(=O)CSc1nccn1-c1cccc2ccccc12`, the selectivity ratio was below 1 in data set [1] and 14 in data set [5]. In addition, the EC50 in data set [2] is 2.46 µM; in data set [3], above 34.6 µM. In addition, the midpoint of cytotoxicity in data set [4], the CC50, lay at 34.6 µM.
For `Cc1ccccc1NC(=O)CSc1nccn1-c1ccc(Cl)cc1` the same measures were below 1, 5, 35.4 µM, above 160 µM and 160 µM.
For `Cc1ccc(-n2ccnc2SCC(=O)Nc2ccc(C)cc2Br)cc1` the same measures were below 1, 66, above 80.8 µM, above 80.8 µM and 80.8 µM.
What is called IC50 is the concentration at which inhibition is half-maximal. `Cc1cc(C)c(-n2nnnc2SCC(=O)Nc2ccccc2Cl)c(C)c1` returned an IC50 in data set [6] of 0.005 µM.
Take `Cc1ccc(NC(=O)CSc2nnc(C)n2-c2ccccc2)c(Br)c1`: the EC50 in data set [6] was 0.1 µM; in data set [7], 1.3 µM.
On to `Cc1ccc(-n2ccnc2SCC(=O)Nc2ccccc2F)cc1`, for which the selectivity ratio in data set [1] and in data set [5] was below 1 in each case. Moreover, the EC50 in data set [2] and in data set [3] was above 37.9 µM each time. For the same molecule, it took 37.9 µM to reach half-maximal cytotoxicity in data set [4] (CC50).
Regarding `COc1ccc(-n2ccnc2SCC(=O)Nc2ccccc2Cl)cc1`, in data set [1], the “Ratio CC50/EC50” value was “Not Active”. For the same molecule, the EC50 was 32.3 µM in data set [2] and above 334 µM in data set [3]. The molecule also came in with a CC50 in data set [4] above 334 µM. Besides, in data set [5], the selectivity ratio was above 10.
Regarding `COc1ccc(-n2ccnc2SCC(=O)Nc2ccccc2[N+](=O)[O-])cc1`, the selectivity ratio was below 1 in data set [1] and above 9 in data set [5]. Moreover, the concentration giving a half-maximal response (EC50) in data set [2] was 17.9 µM; in data set [3], above 161 µM. This molecule gave a CC50 in data set [4] of 161 µM.
For the molecule `O=C(CSc1nccn1-c1ccc(Cl)cc1)Nc1ccccc1Cl`, the “Ratio CC50/EC50” value in data set [1] and in data set [5] was “Not Active” in each case. The EC50 in data set [2] is at least 11.7 µM; in data set [3] it was above 330 µM. Also, the CC50 in data set [4] was above 330 µM.
On to `Cc1ccc(NC(=O)CSc2nccn2-c2ccc(Cl)cc2)c(Br)c1`, for which the selectivity ratio in data set [1] is below 1; in data set [5], 64. Besides, the concentration for a half-maximal effect (EC50) in data set [2] was at least 55.2 µM; in data set [3], above 204 µM. This molecule also gave a CC50 in data set [4] of 221 µM.
As to `Cc1ccc(-n2ccnc2SCC(=O)Nc2ccccc2[N+](=O)[O-])cc1`, the selectivity ratio in data set [1] is below 1; in data set [5], 126. Further, the EC50 is 1.03 µM in data set [2] and above 131 µM in data set [3]. For the same molecule, the 50% cytotoxic concentration (CC50) in data set [4] was 131 µM.
The matching figures for `COc1ccc(-n2ccnc2SCC(=O)Nc2ccc(C)cc2Br)cc1`: below 1, below 1, above 25.8 µM, above 25.8 µM and 25.8 µM.
With `COc1ccc(-n2ccnc2SCC(=O)Nc2ccccc2F)cc1`, the “Ratio CC50/EC50” value in data set [1] and in data set [5] was “Not Active” each time. Also, the EC50 in data set [2] and in data set [3] was above 42 µM each time. This molecule yielded a half-maximal cytotoxic concentration (CC50) in data set [4] of at least 42 µM.
`COc1ccc(-n2ccnc2SCC(=O)Nc2ccccc2Br)cc1`: the “Ratio CC50/EC50” value in data set [1] is on record as “Not Active”. The EC50 in data set [2] was at least 18.4 µM; in data set [3] it was above 299 µM. For the same molecule, the CC50 in data set [4] is above 299 µM.
`O=C(CSc1nccn1-c1cccc2ccccc12)Nc1ccccc1F`: the figures for the selectivity ratio in data set [1] and in data set [5] were below 1 and 20, respectively. In addition, the results for the EC50 in data set [2] and in data set [3] were 1.78 µM and above 34.7 µM, respectively. In addition, the CC50 in data set [4] was determined as 34.7 µM.
Consider `O=C(CSc1nccn1-c1ccc(Cl)cc1)Nc1ccccc1[N+](=O)[O-]`, for which, in data set [1], the “Ratio CC50/EC50” value is given as “Not Active”. Moreover, the concentration giving a half-maximal response (EC50) in data set [2] is 4.86 µM; in data set [3] it was above 321 µM. In addition, the 50% cytotoxic concentration (CC50) in data set [4] is above 321 µM. In addition, in data set [5], the selectivity ratio is above 66.
The molecule `O=C1Nc2ccc(Cl)cc2[C@@](C#CC2CC2)(C(F)(F)F)O1` [EFAVIRENZ] showed a CC50 in data set [4] above 6.34 µM. Moreover, in data set [5], the selectivity ratio was above 1430.
Consider `COc1ccc(-n2ccnc2SCC(=O)Nc2ccccc2C)cc1`, for which, in data set [1], the “Ratio CC50/EC50” value is “Not Active”. Also, the EC50 was 155 µM in data set [2] and above 354 µM in data set [3]. This molecule displayed a CC50 in data set [4] above 354 µM. For the same molecule, the selectivity ratio in data set [5] is above 2.
On to `O=C(CSc1nccn1-c1cccc2ccccc12)Nc1ccccc1Cl`, for which the selectivity ratio is below 1 in data set [1] and 170 in data set [5]. Moreover, the EC50 in data set [2] is 0.2 µM; in data set [3] it was above 35.2 µM. The CC50 in data set [4] was found to be 35.2 µM.
In data set [4], `CC(C)Nc1cccnc1N1CCN(C(=O)c2cc3cc(NS(C)(=O)=O)ccc3[nH]2)CC1` [DELAVIRDINE] had a half-maximal cytotoxic concentration (CC50) above 3.83 µM. In addition, in data set [5], the selectivity ratio was above 12.
For `Cc1ccc(-n2ccnc2SCC(=O)Nc2ccccc2C)cc1`, the values for the selectivity ratio in data set [1] and in data set [5] were below 1 and 5, respectively. The EC50 in data set [2] is 30.9 µM; in data set [3] it was above 147 µM. Further, half-maximal cytotoxicity in data set [4] (CC50) was put at 147 µM.
Consider `Cc1cn([C@H]2C[C@H](N=[N+]=[N-])[C@@H](CO)O2)c(=O)[nH]c1=O` [ZIDOVUDINE], for which, in data set [4], the CC50 is above 93.5 µM. Moreover, the selectivity ratio in data set [5] was above 6190.
For `O=C(CSc1nccn1-c1ccc(Cl)cc1)Nc1ccccc1Br`, in data set [1], the “Ratio CC50/EC50” value was “Not Active”. The EC50 in data set [2] is 15.8 µM; in data set [3], above 296 µM. Further, in data set [4], the CC50 is above 300 µM. Also, the selectivity ratio in data set [5] was above 19.
Turning to `O=C(CSc1nccn1-c1cccc2ccccc12)Nc1ccccc1[N+](=O)[O-]`, the results for the selectivity ratio in data set [1] and in data set [5] were below 1 and 162, respectively. Besides, the EC50 in data set [2] was 0.18 µM; in data set [3], above 28.8 µM. In addition, it took 28.8 µM to reach half-maximal cytotoxicity in data set [4] (CC50).
For `Cc1ccc(-n2ccnc2SCC(=O)Nc2ccccc2Cl)cc1` the same measures were below 1, 7, 4.97 µM, above 33.7 µM and 33.7 µM.
Take `O=C(CSc1nccn1-c1ccc(Cl)cc1)Nc1ccccc1F`: in data set [1], the “Ratio CC50/EC50” value was “Not Active”. Also, the figures for the EC50 in data set [2] and in data set [3] were 43.8 µM and above 345 µM, respectively. The cytotoxic concentration (CC50) in data set [4] is above 345 µM. Besides, the selectivity ratio in data set [5] is above 8.
Consider `Cc1ccc(NC(=O)CSc2nccn2-c2cccc3ccccc23)c(Br)c1`, for which the figures for the selectivity ratio in data set [1] and in data set [5] were below 1 and 40, respectively. For the same molecule, the EC50 in data set [2] is 0.73 µM; in data set [3], above 29.4 µM. In data set [4], this molecule returned a CC50 of 29.4 µM.
For `Cc1ccc(-n2ccnc2SCC(=O)Nc2ccccc2Br)cc1` the same measures were below 1, 8, 5.15 µM, above 39.3 µM and 39.3 µM.
The matching figures for `O=C(CSc1nccn1-c1cccc2ccccc12)Nc1ccccc1Br`: below 1, 48, 0.64 µM, above 30.5 µM and 30.5 µM.
In the case of `Cc1ccnc2c1NC(=O)c1cccnc1N2C1CC1` [NEVIRAPINE], in data set [4], the CC50 was above 15 µM.
